Laboratory results published in ChEMBL document CHEMBL4184228, “Reversed isoniazids: Design, synthesis and evaluation against Mycobacterium tuberculosis” (Bioorg Med Chem, 2018).
Converted amounts (≈) assume the structure as drawn. The source made the active and inactive calls.

Tests used:
[1] = tested on: Mycobacterium tuberculosis; experiment: Antimycobacterial activity against XDR Mycobacterium tuberculosis isolate TT149 at 10 uM by two fold serial dilution based fluorescence assay; type: functional
Summary of the method: (§1)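 MGIT 960 (BACTEC) broth assay in 7H9 with 1% OADC and 0.05% Tween 80. Compounds are 10 mM DMSO stocks, two-fold serially diluted, final DMSO ≤1.2%, top concentration 10 µM. Tubes incubated at 37°C with growth units read daily. MIC99 is set against a 1% drug-free growth control tube.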

[2] = tested on: Mycobacterium tuberculosis; experiment: Antimycobacterial activity against XDR Mycobacterium tuberculosis isolate X_61 by two fold serial dilution based fluorescence assay; type: functional; summary of the method: as §1
[3] = tested on: Mycobacterium tuberculosis; experiment: Antimycobacterial activity against XDR Mycobacterium tuberculosis isolate X_60 by two fold serial dilution based fluorescence assay; type: functional; summary of the method: as §1
[4] = tested on: Mycobacterium tuberculosis; experiment: Antimycobacterial activity against Mycobacterium tuberculosis H37Rv by two fold serial dilution based fluorescence assay; type: functional; summary of the method: as §1
[5] = tested on: Mycobacterium tuberculosis; experiment: Antimycobacterial activity against XDR Mycobacterium tuberculosis isolate X_3 at 10 uM by two fold serial dilution based fluorescence assay; type: functional; summary of the method: as §1
CHO = experiment: Cytotoxicity against CHO cells; type: cell-based; details: Cricetulus griseus
[6] = Cytotoxicity against human THP1 cells assessed as decrease in cell viability after 24 hrs by MTT assay; type: cell-based; details: THP-1 cells
Summary of the method: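 THP-1 cells at 1.5 x 10^4/well are exposed to a range of compound concentrations for 24 h. MTT is then added for 4 h at 37°C, followed by solubilisation buffer for 30 min. A570 is read. Cytotoxicity % = 100 − [100 × (OD with drug/OD without drug)]. An IC20 cut-off is used to set concentrations for the macrophage work.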

With O=C(NNCCCN1CCN(C(c2ccccc2)c2ccccc2)CC1)c1ccncc1 as the compound, how does the Activity [1] read?
Its Activity is “inactive”.

What about the MIC99 [2] of the same compound?
The MIC99 was 5 µM (≈ 2.15 µg/mL).

And the MIC99 [3]?
Its MIC99 is greater than 10 µM.

And the MIC99 [4]?
Its MIC99 is 5 µM (≈ 2.15 µg/mL).

What about the Activity [5] of the same compound?
Its Activity is “inactive”.

What about the IC50 (CHO) of the same compound?
Its IC50 is 48.1 µM.

With O=C(NNCCCN1CCN(CC(O)(c2ccccc2)c2ccccc2)CC1)c1ccncc1 as the compound, how does the Activity [1] read?
Its Activity is “inactive”.

And the MIC99 [2]?
Its MIC99 is 5 µM (≈ 2.3 µg/mL).

And the MIC99 [3]?
Its MIC99 is greater than 10 µM.

And the MIC99 [4]?
The MIC99 was 1.25 µM (≈ 0.574 µg/mL).

And the Activity [5]?
Its Activity is “inactive”.

What about the IC50 (CHO) of the same compound?
Its IC50 is 174 µM.

For O=C(NNCCCN1c2ccccc2CCc2ccccc21)c1ccncc1, which Activity [1] is on record?
The Activity was “inactive”.

What about the MIC99 [4] of the same compound?
Its MIC99 is 1 µM (≈ 0.372 µg/mL).

And the IC20 at 24 h [6]?
The IC20 at 24 h was greater than 100 µM.

What about the Activity [5] of the same compound?
Its Activity is “inactive”.

With O=C(NNCCCN1CCC(=C2c3ccccc3Sc3ccccc32)CC1)c1ccncc1 as the compound, how does the Activity [1] read?
The Activity was “inactive”.

What about the MIC99 [2] of the same compound?
Its MIC99 is 2.5 µM (≈ 1.14 µg/mL).

And the MIC99 [3]?
The MIC99 was greater than 10 µM.

What about the MIC99 [4] of the same compound?
Its MIC99 is 1.25 µM (≈ 0.571 µg/mL).

What about the Activity [5] of the same compound?
Its Activity is “inactive”.

What about the IC50 (CHO) of the same compound?
Its IC50 is 152 µM.

With CN(C)CCCN1c2ccccc2Sc2ccc(Cl)cc21 [CHLORPROMAZINE] as the compound, how does the IC20 at 24 h [6] read?
The IC20 at 24 h was 4 µM.

For O=C(NNCCCN1CCC(N2c3ccccc3Sc3ccc(Cl)cc32)CC1)c1ccncc1, which Activity [1] is on record?
The Activity was “inactive”.

What about the MIC99 [2] of the same compound?
Its MIC99 is greater than 10 µM.

And the MIC99 [3]?
The MIC99 was greater than 10 µM.

And the MIC99 [4]?
Its MIC99 is 1 µM (≈ 0.494 µg/mL).

What about the IC20 at 24 h [6] of the same compound?
Its IC20 at 24 h is 2.2 µM.

What about the Activity [5] of the same compound?
Its Activity is “inactive”.

What about the IC50 (CHO) of the same compound?
Its IC50 is 37.4 µM.

Which MIC99 [1] does the source give for NNC(=O)c1ccncc1 [ISONIAZID] here?
The MIC99 was greater than 10 µM.

What about the MIC99 [2] of the same compound?
The MIC99 was 2.5 µM (≈ 0.343 µg/mL).

What about the MIC99 [3] of the same compound?
The MIC99 was greater than 10 µM.

What about the MIC99 [4] of the same compound?
The MIC99 was 0.73 µM (≈ 0.1 µg/mL).

What about the IC20 at 24 h [6] of the same compound?
Its IC20 at 24 h is greater than 100 µM.

And the MIC99 [5]?
Its MIC99 is greater than 10 µM.

And the IC50 (CHO)?
Its IC50 is greater than 100 µM.

Which Activity [1] does the source give for O=C(NNCCCN1CCN(C2c3ccccc3CCc3ccccc32)CC1)c1ccncc1 here?
The Activity was “inactive”.

And the MIC99 [4]?
Its MIC99 is 5 µM (≈ 2.28 µg/mL).

And the Activity [5]?
Its Activity is “inactive”.

What does the source list for O=C(NNCCCN1CCC(=C2c3ccccc3C=Cc3ccccc32)CC1)c1ccncc1?
Activity [1]: inactive; MIC99 [2]: 5 µM (≈ 2.25 µg/mL); MIC99 [3]: > 10 µM; MIC99 [4]: 1.25 µM (≈ 0.563 µg/mL); Activity [5]: inactive; IC50 (CHO): 148 µM

Which Activity [1] does the source give for O=C(NNCCCN1c2ccccc2Sc2ccc(Cl)cc21)c1ccccc1 here?
The Activity was “inactive”.

And the MIC99 [4]?
Its MIC99 is greater than 10 µM.

What about the IC20 at 24 h [6] of the same compound?
Its IC20 at 24 h is greater than 100 µM.

And the Activity [5]?
Its Activity is “inactive”.

With O=C(NNCCCNCCCN1c2ccccc2Sc2ccc(Cl)cc21)c1ccncc1 as the compound, how does the Activity [1] read?
Its Activity is “inactive”.

What about the MIC99 [4] of the same compound?
The MIC99 was 5 µM (≈ 2.34 µg/mL).

And the Activity [5]?
Its Activity is “inactive”.

Which Activity [1] does the source give for O=C(NNCCCN1c2ccccc2Sc2ccccc21)c1ccccc1 here?
Its Activity is “inactive”.

What about the MIC99 [4] of the same compound?
Its MIC99 is greater than 10 µM.

What about the IC20 at 24 h [6] of the same compound?
Its IC20 at 24 h is greater than 100 µM.

And the Activity [5]?
The Activity was “inactive”.

Which Activity [1] does the source give for O=C(NNCCCN1c2ccccc2Sc2ccc(Cl)cc21)c1ccncc1 here?
Its Activity is “inactive”.

What about the MIC99 [4] of the same compound?
The MIC99 was 0.25 µM (≈ 0.103 µg/mL).

What about the IC20 at 24 h [6] of the same compound?
Its IC20 at 24 h is 24.4 µM.

What about the Activity [5] of the same compound?
The Activity was “inactive”.

For O=C(NNCCCN1CCC(N2c3ccccc3Sc3ccccc32)CC1)c1ccncc1, which Activity [1] is on record?
The Activity was “inactive”.

What about the MIC99 [2] of the same compound?
The MIC99 was 2.5 µM (≈ 1.15 µg/mL).

What about the MIC99 [3] of the same compound?
Its MIC99 is greater than 10 µM.

What about the MIC99 [4] of the same compound?
Its MIC99 is 5 µM (≈ 2.3 µg/mL).

And the Activity [5]?
The Activity was “inactive”.

What about the IC50 (CHO) of the same compound?
Its IC50 is 122 µM.

For O=C(NNCCCN1CCN(C(c2ccccc2)(c2ccccc2)c2ccccc2)CC1)c1ccncc1, which Activity [1] is on record?
Its Activity is “inactive”.

What about the MIC99 [2] of the same compound?
The MIC99 was 2.5 µM (≈ 1.26 µg/mL).

What about the MIC99 [3] of the same compound?
Its MIC99 is 2.5 µM (≈ 1.26 µg/mL).

What about the MIC99 [4] of the same compound?
Its MIC99 is 1.25 µM (≈ 0.632 µg/mL).

What about the Activity [5] of the same compound?
Its Activity is “inactive”.

And the IC50 (CHO)?
The IC50 was 97.6 µM.

For O=C(NNCCCNCCCN1c2ccccc2Sc2ccccc21)c1ccncc1, which Activity [1] is on record?
Its Activity is “inactive”.

And the MIC99 [4]?
The MIC99 was 5 µM (≈ 2.17 µg/mL).

And the Activity [5]?
The Activity was “inactive”.

Which Activity [1] does the source give for O=C(NNCCCN1CCC(=C2c3ccccc3Sc3ccc(Cl)cc32)CC1)c1ccncc1 here?
The Activity was “inactive”.

And the MIC99 [2]?
Its MIC99 is 2.5 µM (≈ 1.23 µg/mL).

What about the MIC99 [3] of the same compound?
Its MIC99 is greater than 10 µM.

And the MIC99 [4]?
The MIC99 was 0.625 µM (≈ 0.307 µg/mL).

What about the Activity [5] of the same compound?
The Activity was “inactive”.

What about the IC50 (CHO) of the same compound?
The IC50 was 296 µM.

Which Activity [1] does the source give for O=C(NNCCCN1c2ccccc2Sc2ccccc21)c1ccncc1 here?
The Activity was “inactive”.

And the MIC99 [4]?
Its MIC99 is 1 µM (≈ 0.376 µg/mL).

What about the IC20 at 24 h [6] of the same compound?
The IC20 at 24 h was greater than 100 µM.

What about the Activity [5] of the same compound?
Its Activity is “inactive”.
